Test results as given in ChEMBL document CHEMBL1151207, “Enniatins of Fusarium sp. strain F31 and their inhibition of Botrytis cinerea spore germination” (2004).
Converted amounts (≈) assume the structure as drawn.

Legend:
Botrytis cinerea [1] = experiment: Antifungal activity against Botrytis cinerea 98G1 spore germination after 24 hrs at 20 degC in darkness by microtiter plate method; assay type: functional; conditions: 98G1, 24 h
In short: (§1)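 B. cinerea 98G1 conidia (tomato leaf agar, near-UV induced sporulation, mesh-filtered) suspended at 10⁶ spores/mL in liquid Hagem, 100 μL per well over dried isolated enniatins or commercial enniatin mixture at 10, 25, 50, 75, 100 μg/mL. A620 read at inoculation and after 24 h at 20 ± 1 °C in darkness, plus stereomicroscope 4-rank scale; duplicate wells.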

Botrytis cinerea [2] = experiment: Antifungal activity against Botrytis cinerea 98G1 assessed as drug level required for detectable inhibition of fungal growth after 24 hrs at 20 degC in darkness by microtiter plate method; assay type: functional; in short: as §1

| Structure (SMILES) | MIC (Botrytis cinerea [1]) | Activity (Botrytis cinerea [2]) |
| --- | --- | --- |
| CC[C@H](C)[C@H]1C(=O)O[C@H](C(C)C)C(=O)N(C)[C@@H](C(C)C)C(=O)O[C@H](C(C)C)C(=O)N(C)[C@@H](C(C)C)C(=O)O[C@H](C(C)C)C(=O)N1C [ENNIATIN B1] | 75 µg/mL (≈ 115 µM) | 25 µg/mL |
| CC(C)[C@H]1C(=O)O[C@H](C(C)C)C(=O)N(C)[C@@H](C(C)C)C(=O)O[C@H](C(C)C)C(=O)N(C)[C@@H](C(C)C)C(=O)O[C@H](C(C)C)C(=O)N1C [ENNIATIN B] | > 100 µg/mL | 100 µg/mL |
| CC[C@H]1C(=O)O[C@H](C(C)C)C(=O)N(C)[C@@H](C(C)C)C(=O)O[C@H](C(C)C)C(=O)N(C)[C@@H](C(C)C)C(=O)O[C@H](C(C)C)C(=O)N1C [ENNIATIN K1] | > 100 µg/mL | 100 µg/mL |

Second part, led by results:

| MIC (Botrytis cinerea [1]) | Structure (SMILES) | Activity (Botrytis cinerea [2]) |
| --- | --- | --- |
| > 100 µg/mL | CC(C)[C@@H]1NC(=O)[C@@H](C(C)C)OC(=O)[C@H](C(C)C)N(C)C(=O)[C@@H](C(C)C)OC(=O)[C@H](C(C)C)N(C)C(=O)[C@@H](C(C)C)OC1=O [ENNIATIN B2] | >100 µg/mL |
| > 100 µg/mL | CC(C)C[C@H]1C(=O)O[C@H](C(C)C)C(=O)N(C)[C@@H](C(C)C)C(=O)O[C@H](C(C)C)C(=O)N(C)[C@@H](C(C)C)C(=O)O[C@H](C(C)C)C(=O)N1C [ENNIATIN B4] | 50 µg/mL |
| > 100 µg/mL | CC(C)[C@H]1C(=O)O[C@H](C(C)C)C(=O)N(C)[C@@H](C)C(=O)O[C@H](C(C)C)C(=O)N(C)[C@@H](C(C)C)C(=O)O[C@H](C(C)C)C(=O)N1C [ENNIATIN J1] | >100 µg/mL |
